Experiment: Part II multiple ascending-dose pharmacokinetics
Format: in vivo, human
Conditions: part II, N 6; for t max: mean (range) per footnote; for AUCt / AUC∞ / Accumulation Index / C max / CL / V z/F_obs / t ½ / λz: mean ± SD
How it was run: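 Four panels of eight (six drug, two placebo) were dosed orally, fasted, with 100, 150, 200 or 300 mg on Days 1, 3 and 5. Blood was taken pre-dose and at 0.5–36 h after the Day 1 and Day 5 doses, pre-dose and 12, 24 and 36 h after Day 3, and 48 and 72 h after Day 5. Diluted-blood LC-MS/MS (LLOQ 2 ng/mL). Accumulation index was derived.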

[1] = 100 mg oral on Days 1, 3, 5, Day 1
[2] = 100 mg oral on Days 1, 3, 5, Day 5
[3] = 150 mg oral on Days 1, 3, 5, Day 1
[4] = 150 mg oral on Days 1, 3, 5, Day 5
[5] = 200 mg oral on Days 1, 3, 5, Day 1
[6] = 200 mg oral on Days 1, 3, 5, Day 5
[7] = 300 mg oral on Days 1, 3, 5, Day 1
[8] = 300 mg oral on Days 1, 3, 5, Day 5

In the case of `O=C(O)CNC(=O)c1c(O)c2ccccc2n(OCC2CC2)c1=O` [ZYAN1], the t max [1] is reported as 2.00 (1.00–3.00) h, the AUCt [1] is reported as 36,885.130 ± 11,488.927 h·ng/mL and the “AUC∞” value [1] is reported as 38,817.512 ± 13,184.682 h·ng/mL. The “Accumulation Index” value [1] was 1.027 ± 0.018, the C max [1] was 6549.000 ± 1567.979 ng/mL and the CL [1] was 2834.521 ± 775.188 mL/h. The V z/F_obs [1] was 34,916.562 ± 8463.050 mL, the “t ½” value [1] was 8.811 ± 1.869 h and the λz [1] was 0.082 ± 0.020 h⁻¹. For the same molecule, the t max [2] was 2.00 (1.50–2.50) h, the AUCt [2] was 39,690.467 ± 11,051.227 h·ng/mL and the “AUC∞” value [2] was 40,102.984 ± 11,276.275 h·ng/mL. The “Accumulation Index” value [2] was 1.106 ± 0.128, the C max [2] was 6566.667 ± 1525.703 ng/mL and the CL [2] was 2744.020 ± 798.472 mL/h. For the same molecule, the V z/F_obs [2] was 47,571.130 ± 18,996.205 mL, the “t ½” value [2] was 12.968 ± 6.654 h and the λz [2] was 0.065 ± 0.029 h⁻¹. For the same molecule, the t max [3] was 1.50 (1.00–3.50) h, the AUCt [3] was 59,780.215 ± 8539.865 h·ng/mL and the “AUC∞” value [3] was 62,811.249 ± 10,222.543 h·ng/mL. The “Accumulation Index” value [3] was 1.025 ± 0.026, the C max [3] was 8185.667 ± 1215.600 ng/mL and the CL [3] was 2487.695 ± 399.669 mL/h. For the same molecule, the V z/F_obs [3] was 29,315.063 ± 6213.656 mL, the “t ½” value [3] was 8.390 ± 2.431 h and the λz [3] was 0.088 ± 0.025 h⁻¹. For the same molecule, the t max [4] was 1.75 (0.50–3.00) h, the AUCt [4] was 65,307.036 ± 9629.912 h·ng/mL and the “AUC∞” value [4] was 65,706.064 ± 9748.640 h·ng/mL. For the same molecule, the “Accumulation Index” value [4] was 1.043 ± 0.026, the C max [4] was 8657.000 ± 1190.575 ng/mL and the CL [4] was 2398.514 ± 378.402 mL/h. For the same molecule, the V z/F_obs [4] was 34,943.264 ± 6986.821 mL, the “t ½” value [4] was 10.205 ± 2.013 h and the λz [4] was 0.070 ± 0.015 h⁻¹. For the same molecule, the t max [5] was 2.00 (1.50–3.50) h, the AUCt [5] was 85,040.673 ± 12,019.503 h·ng/mL and the “AUC∞” value [5] was 88,180.063 ± 13,633.711 h·ng/mL. For the same molecule, the “Accumulation Index” value [5] was 1.017 ± 0.019, the C max [5] was 13,203.333 ± 2762.033 ng/mL and the CL [5] was 2344.752 ± 361.388 mL/h. For the same molecule, the V z/F_obs [5] was 25,167.492 ± 5973.588 mL, the “t ½” value [5] was 7.573 ± 2.103 h and the λz [5] was 0.097 ± 0.024 h⁻¹. The t max [6] was 1.75 (0.50–2.50) h, the AUCt [6] was 77,994.986 ± 21,218.895 h·ng/mL and the “AUC∞” value [6] was 78,368.940 ± 21,616.249 h·ng/mL. For the same molecule, the “Accumulation Index” value [6] was 1.033 ± 0.018, the C max [6] was 12,388.333 ± 1607.376 ng/mL and the CL [6] was 2758.333 ± 677.108 mL/h. For the same molecule, the V z/F_obs [6] was 36,889.057 ± 5339.335 mL, the “t ½” value [6] was 9.534 ± 1.467 h and the λz [6] was 0.074 ± 0.012 h⁻¹. The t max [7] was 3.00 (1.50–3.500) h, the AUCt [7] was 118,269.238 ± 28,910.037 h·ng/mL and the “AUC∞” value [7] was 123,020.455 ± 32,873.290 h·ng/mL. For the same molecule, the “Accumulation Index” value [7] was 1.017 ± 0.011, the C max [7] was 19,286.667 ± 4086.434 ng/mL and the CL [7] was 2608.681 ± 641.704 mL/h. The V z/F_obs [7] was 29,476.605 ± 6045.099 mL, the “t ½” value [7] was 7.968 ± 1.106 h and the λz [7] was 0.088 ± 0.011 h⁻¹. The t max [8] was 1.75 (1.00–2.00) h, the AUCt [8] was 105,472.355 ± 19,487.237 h·ng/mL and the “AUC∞” value [8] was 105,772.678 ± 19,542.028 h·ng/mL. For the same molecule, the “Accumulation Index” value [8] was 1.033 ± 0.022, the C max [8] was 16,450.000 ± 3422.484 ng/mL and the CL [8] was 2992.073 ± 697.789 mL/h. For the same molecule, the V z/F_obs [8] was 41,797.611 ± 17,743.925 mL, the “t ½” value [8] was 9.445 ± 1.819 h and the λz [8] was 0.076 ± 0.015 h⁻¹.

From paper PMC5766731 (Clinical Pharmacokinetics, 2017)
